One test relates to Meriones unguiculatus. Kind of test: Inhibition of GR-73632-induced foot tapping in Mongolian gerbil at 1 mg/kg, po after 4 hrs. Type of test: functional. In a few lines: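 Female Mongolian gerbils were dosed orally in 0.4% methylcellulose/distilled water before icv injection of GR73632 (3 pmol in 5 μl). After recovery from anaesthesia, animals were placed in clear boxes for 5 min. Duration of rhythmic hind-foot tapping was timed and expressed as percent decrease (% inhibition).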

The target of a further test is Substance-P receptor (Homo sapiens, UniProt P25103). As to the kind of experiment: Displacement of [3H]Sar-Met substance P from human recombinant NK1 receptor expressed in CHO cells. Format: cell-based. The procedure, abridged: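 Membranes from CHO cells expressing recombinant human NK1 receptor. Radioligand was [³H]-Sar-Met substance P at about its experimentally derived Kd. Ki was calculated with the Cheng–Prusoff equation. Values are the mean of two or three independent determinations.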
Chain of Substance-P receptor (P25103 whole entry): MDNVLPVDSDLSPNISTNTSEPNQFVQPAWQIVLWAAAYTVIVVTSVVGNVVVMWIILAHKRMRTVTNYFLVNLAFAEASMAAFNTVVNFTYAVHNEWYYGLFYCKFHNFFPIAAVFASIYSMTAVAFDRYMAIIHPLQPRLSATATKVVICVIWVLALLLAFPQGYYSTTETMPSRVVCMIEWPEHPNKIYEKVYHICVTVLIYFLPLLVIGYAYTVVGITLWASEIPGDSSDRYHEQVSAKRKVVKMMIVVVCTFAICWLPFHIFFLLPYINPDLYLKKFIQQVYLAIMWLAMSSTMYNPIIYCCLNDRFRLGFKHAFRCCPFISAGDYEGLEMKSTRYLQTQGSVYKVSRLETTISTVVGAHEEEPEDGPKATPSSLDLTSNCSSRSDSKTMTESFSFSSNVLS
In general terms: Displacement assays read how much labelled ligand stays bound in the presence of the test substance.

The target of test [1] is T1, Substance-K receptor (Homo sapiens) (UniProt P21452).
T1 sequence (whole entry): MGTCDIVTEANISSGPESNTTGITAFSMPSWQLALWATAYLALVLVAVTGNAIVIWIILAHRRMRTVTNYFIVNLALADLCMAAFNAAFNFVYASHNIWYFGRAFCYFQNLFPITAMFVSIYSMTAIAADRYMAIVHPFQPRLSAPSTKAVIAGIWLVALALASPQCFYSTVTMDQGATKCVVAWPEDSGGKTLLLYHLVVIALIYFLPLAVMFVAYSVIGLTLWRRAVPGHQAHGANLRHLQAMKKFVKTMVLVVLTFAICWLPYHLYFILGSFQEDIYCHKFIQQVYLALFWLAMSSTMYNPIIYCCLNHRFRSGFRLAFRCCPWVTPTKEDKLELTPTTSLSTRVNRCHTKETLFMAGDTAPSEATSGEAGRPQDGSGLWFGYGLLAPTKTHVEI
As to the kind of experiment: Inhibition of [3H]neurokinin A binding to human recombinant NK2 receptor in CHO cells at 3 uM. Type of test: cell-based. The procedure, abridged:
(§1)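 Competition binding used membranes of CHO cells carrying recombinant human NK2 receptor. [³H]neurokinin A was the ligand, at a concentration near its experimentally derived Kd. Data are the average of two or three independent determinations.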

The target in test [2] is T2, Neuromedin-K receptor (Homo sapiens, UniProt P29371).
T2 sequence (P29371 whole entry): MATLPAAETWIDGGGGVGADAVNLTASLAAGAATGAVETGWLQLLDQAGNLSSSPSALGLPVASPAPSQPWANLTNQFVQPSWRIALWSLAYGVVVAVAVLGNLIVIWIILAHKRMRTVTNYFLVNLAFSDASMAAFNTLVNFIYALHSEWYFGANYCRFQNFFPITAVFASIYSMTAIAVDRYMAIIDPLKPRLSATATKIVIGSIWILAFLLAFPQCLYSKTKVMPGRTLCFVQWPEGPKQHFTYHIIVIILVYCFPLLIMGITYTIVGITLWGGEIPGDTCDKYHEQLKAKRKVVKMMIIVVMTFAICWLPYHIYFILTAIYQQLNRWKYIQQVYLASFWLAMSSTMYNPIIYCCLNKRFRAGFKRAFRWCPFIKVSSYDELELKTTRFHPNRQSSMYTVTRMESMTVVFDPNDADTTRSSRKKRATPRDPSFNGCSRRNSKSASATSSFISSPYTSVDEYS
As to the kind of experiment: Displacement of [125I]neurokinin B from human recombinant NK3 receptor in CHO cells.

Test [3] concerns the target T2, Neuromedin-K receptor. Kind of test: Displacement of [3H]neurokinin B from human recombinant NK3 receptor in CHO cells. Type of test: cell-based. The following applies: in the assay text read “[125I]neurokinin B” for “[3H]neurokinin B”. In a few lines: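 Membrane preparations came from CHO cells expressing recombinant human NK3 receptor. Labelled neurokinin B ligand was used near its experimentally derived Kd. Ki was obtained by the Cheng–Prusoff equation. Values are the average of two or three independent determinations.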

Test [4] has as its target T1, Substance-K receptor (Homo sapiens). As to the kind of experiment: Inhibition of [3H]neurokinin A binding to human recombinant NK2 receptor in CHO cells at 0.3 uM. Type of test: cell-based. In a few lines:
as §1

Structures are written as SMILES.

The inhibition in vivo is the percentage by which the read-out fell short of the control. Low readings indicate a weak effect, high ones a strong effect. For orientation: Ki means a measure of affinity in units of concentration, obtained from inhibition or displacement. For the molecule `C[C@@H](OC[C@]1(c2ccccc2)C[C@H](N2CCCC2=O)C1)c1cc(C(F)(F)F)cc(C(F)(F)F)c1`, the inhibition in vivo at 1 mg/kg in the test on Meriones unguiculatus was determined as 3%. In addition, the Ki at Substance-P receptor is 0.3 nM.

As for `C[C@@H](OC[C@]1(c2ccccc2)C[C@](N)(C(=O)N(C)C)C1)c1cc(C(F)(F)F)cc(C(F)(F)F)c1`, in the test on Meriones unguiculatus, the inhibition in vivo at 1 mg/kg was 79%. Also, the Ki on Substance-P receptor amounted to 3.3 nM.

Regarding `C[C@@H](OC[C@]1(c2ccccc2)C[C@@H](N2CCCC2=O)C1)c1cc(C(F)(F)F)cc(C(F)(F)F)c1` (mixture of isomers), the inhibition in vivo at 1 mg/kg in the test with Meriones unguiculatus was found to be 41%. Besides, the Ki on Substance-P receptor was 0.4 nM.

By inhibition is commonly meant the change of the read-out against control, counted positive when it falls. Consider `CC(=O)N[C@H]1C[C@](CO[C@H](C)c2cc(C(F)(F)F)cc(C(F)(F)F)c2)(c2ccccc2)C1`, for which the inhibition in test [1] was 23%. For the same molecule, the Ki at Neuromedin-K receptor [2] was found to be 2130 nM; at Substance-P receptor, 0.4 nM. Further, in the test with Meriones unguiculatus, the inhibition in vivo at 1 mg/kg amounted to 25%.

`CNC(=O)[C@]1(N)C[C@](CO[C@H](C)c2cc(C(F)(F)F)cc(C(F)(F)F)c2)(c2ccccc2)C1` displayed an inhibition in vivo at 1 mg/kg in the test with Meriones unguiculatus of 58%. Besides, the Ki at Substance-P receptor was 0.5 nM.

On to `C[C@@H](OCC1(c2ccccc2)CC(NCc2ccccc2)C1)c1cc(C(F)(F)F)cc(C(F)(F)F)c1` (stereo partly drawn), for which 1 mg/kg produced 25% inhibition in vivo in the test with Meriones unguiculatus. Moreover, the Ki at Substance-P receptor was found to be 0.3 nM.

In the case of `C[C@@H](OCC1(c2ccccc2)CC(N)C1)c1cc(C(F)(F)F)cc(C(F)(F)F)c1` (stereo partly drawn), the inhibition in test [1] came to 25%. Moreover, the inhibition in vivo at 1 mg/kg with Meriones unguiculatus worked out at 21%. In addition, the Ki on Neuromedin-K receptor [3] came out at 4050 nM; at Substance-P receptor, 0.02 nM.

For the molecule `CNC(=O)[C@]1(N)C[C@@](CO[C@H](C)c2cc(C(F)(F)F)cc(C(F)(F)F)c2)(c2ccccc2)C1`, the inhibition in test [4] amounted to 1.2%. In the test on Meriones unguiculatus, this molecule showed an inhibition in vivo at 1 mg/kg of 98%. The figures for the Ki on Neuromedin-K receptor [3] and on Substance-P receptor were 2000 nM and 1 nM, respectively.

`C[C@@H](OCC1(c2ccccc2)CC(=O)C1)c1cc(C(F)(F)F)cc(C(F)(F)F)c1` gave an inhibition in vivo at 1 mg/kg with Meriones unguiculatus of 11%. For the same molecule, the Ki at Substance-P receptor stood at 2.4 nM.

On to `C[C@@H](OC[C@]1(c2ccccc2)C[C@](N)(C(=O)N2CCCC2)C1)c1cc(C(F)(F)F)cc(C(F)(F)F)c1`, for which at 1 mg/kg the inhibition in vivo with Meriones unguiculatus was 13%. Further, the Ki on Substance-P receptor came to 1.3 nM.

`C[C@@H](OCC1(c2ccccc2)CC(NCc2n[nH]c(O)n2)C1)c1cc(C(F)(F)F)cc(C(F)(F)F)c1` (stereo partly drawn) gave an inhibition in vivo at 1 mg/kg in the test on Meriones unguiculatus of 22%. Moreover, the Ki at Substance-P receptor was 0.5 nM.

In the case of `C[C@@H](OC[C@]1(c2ccccc2)C[C@](N)(C(=O)N2CCCCC2)C1)c1cc(C(F)(F)F)cc(C(F)(F)F)c1`, the inhibition in vivo at 1 mg/kg in the test with Meriones unguiculatus was 15%. On Substance-P receptor, the Ki is 1.3 nM.

Turning to `C[C@@H](OC[C@]1(c2ccccc2)C[C@](N)(C(N)=O)C1)c1cc(C(F)(F)F)cc(C(F)(F)F)c1`, in the test on Meriones unguiculatus, the inhibition in vivo at 1 mg/kg was 81%. For the same molecule, the Ki on Substance-P receptor turned out to be 1 nM.

`C[C@@H](OC[C@]1(c2ccccc2)C[C@@](N)(C(N)=O)C1)c1cc(C(F)(F)F)cc(C(F)(F)F)c1` displayed an inhibition in vivo at 1 mg/kg with Meriones unguiculatus of 30%. The Ki on Substance-P receptor came out at 0.43 nM.

In the case of `CC(=O)N[C@H]1C[C@@](CO[C@H](C)c2cc(C(F)(F)F)cc(C(F)(F)F)c2)(c2ccccc2)C1`, in test [1], the inhibition came out at 26%. Also, the Ki at Neuromedin-K receptor [2] is 631 nM; on Substance-P receptor, 0.1 nM. This molecule also displayed an inhibition in vivo at 1 mg/kg with Meriones unguiculatus of 23%.
